Data set [1] relates to A549. Briefly: Chemosensitization activity in human A549 cells assessed as inhibition of clonogenic growth at 0.25 uM in presence of 0.74 uM cisplatin incubated for 2 days followed by replacement of growth media and measured after 8 days by crystal violet staining-based assay relative to control. In kind it is functional. In a few lines: (§1)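 A549 seeded at 1000 cells per well in 6-well plates, exposed to drug alone or combined with cisplatin or 5-Fu over a concentration series. Drug-containing medium replaced after 2 days. After a further 8 days, fixed with 1% methanol/1% formaldehyde and stained with 0.5% crystal violet. Percent inhibition at each concentration calculated relative to control.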

Data set [2] concerns A549. Briefly: Antiproliferative activity against human A549 cells harboring IKKbeta at 6.67 to 60 uM after 24 hrs by MTT assay. It is filed as functional, cell-based. A digest of the protocol: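 A549 (seeded 3 × 10^5 per well, overnight) transfected with IKKβ plasmid or empty vector using lipofectamine 2000 in serum-free medium for 6 h, then moved to 1640 with 10% FBS. Treated at 60, 20 or 6.67 µM for 24 h. MTT (5 mg/mL stock) added for 4 h, formazan dissolved in DMSO, absorbance read at 490 nm.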
(In general: Tetrazolium assays rely on reduction of a dye to a coloured formazan, in cell work by metabolically active cells.)

The test system of data set [3] is NCI-H460. Briefly: Cytotoxicity against human H460 cells assessed as reduction in cell viability after 72 hrs by MTT assay. In kind it is functional, cell-based. The settings on record: NCI-H460, 72 h. In a few lines: (§2)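 Cells in RPMI 1640 with 10% heat-inactivated FBS and penicillin/streptomycin at 37 °C, 5% CO2. Seeded at 4000 per well, adhered overnight, then exposed to graded compound concentrations in triplicate wells for 72 h. MTT (5 mg/mL stock) added for 4 h, dissolved in DMSO, A490 read. IC50 is the concentration reducing viability by 50% versus untreated control.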

Data set [4] relates to A549. Briefly: Induction of ROS generation in human A549 cells at 10 uM after 12 hrs by DCFDA staining based flow cytometric analysis. It is filed as functional, cell-based. The settings on record: in the assay text read “after 9 hrs” for “after 12 hrs”. In a few lines: (§3)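 A549 (6 × 10^5 per 60 mm dish) exposed to 10 µM over a time course up to 12 h, or at 1, 5 or 10 µM for 9 h. Optional NAC (5 mM) pretreatment for 1 h before 10 µM for 9 h. Cells loaded with DCF-DA (10 µM) for 30 min at 37 °C in the dark, washed, and read by flow cytometry.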

In data set [5] the test system is A549. Description: Cell cycle arrest in human A549 cells assessed as increase in accumulation at G2/M phase after 10 hrs by propidium iodide staining based flow cytometric analysis. In kind it is functional. A digest of the protocol: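 A549 (6 × 10^5 per 60 mm dish, overnight) treated at 1, 5 or 10 µM for 10 h, with BMS345541 (20 µM) as positive control. Trypsinized, fixed in ice-cold 70% ethanol at −20 °C for 30 min, treated with RNase A, stained with 50 µg/mL PI, analysed by flow cytometry.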
On the technique in general: A flow cytometer gives signals particle by particle.

The test system of data set [6] is A549. Briefly: Chemosensitization activity in human A549 cells assessed as inhibition of clonogenic growth at 1 uM in presence of 0.25 uM cisplatin incubated for 2 days followed by replacement of growth media and measured after 8 days by crystal violet staining-based assay relative to control. In kind it is functional. In a few lines:
as §1

Data set [7] concerns A549. Description: Induction of ROS generation in human A549 cells at 10 uM preincubated with NAC for 1 hr followed by compound addition and measured after 9 hrs by DCFDA staining based flow cytometric analysis. In kind it is functional, cell-based. A digest of the protocol:
as §3

Data set [8] is described as follows: Selectivity index, ratio of IC50 for human HL7702 cells to IC50 for human A549 cells. In kind it is toxicity. A digest of the protocol: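 Selectivity index taken as the logarithm of the ratio of the HL7702 IC50 to the cancer-line IC50. […] Not calculated when an IC50 was lacking.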
Data set [9] has as its system A549. Briefly: Chemosensitization activity in human A549 cells assessed as inhibition of clonogenic growth at 0.5 uM in presence of 0.25 uM cisplatin incubated for 2 days followed by replacement of growth media and measured after 8 days by crystal violet staining-based assay relative to control. It is filed as functional. In a few lines: as §1
Data set [10] has as its target T1, NF-kappa-B inhibitor alpha (Homo sapiens) (UniProt P25963).
T1 sequence (whole entry): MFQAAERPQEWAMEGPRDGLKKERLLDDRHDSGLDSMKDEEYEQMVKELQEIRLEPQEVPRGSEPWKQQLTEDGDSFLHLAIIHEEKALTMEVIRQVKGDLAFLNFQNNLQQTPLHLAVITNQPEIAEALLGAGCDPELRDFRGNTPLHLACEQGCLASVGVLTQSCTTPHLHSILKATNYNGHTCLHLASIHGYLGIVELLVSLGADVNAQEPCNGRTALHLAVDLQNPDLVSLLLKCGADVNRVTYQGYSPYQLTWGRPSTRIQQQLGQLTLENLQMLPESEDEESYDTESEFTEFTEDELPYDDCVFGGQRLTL
Briefly: Inhibition of TNF-alpha induced IkappaBalpha degradation in human A549 cells at 10 uM pretreated with 5 mM NAC for 1 hr followed by compound addition and measured after 1 hr by Western blot analysis. In kind it is cell-based. A digest of the protocol:
(§4)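 A549 preincubated 1 h at 1, 5 or 10 µM, or with BMS345541 (20 µM), then stimulated with TNFα (1 ng/mL) for 15 min. NAC arm: 5 mM NAC for 1 h, then 10 µM for 1 h. IκBα detected by western blot, GAPDH as loading control.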

Data set [11] relates to A549. Description: Chemosensitization activity in human A549 cells assessed as inhibition of clonogenic growth at 0.25 uM in presence of 3 uM cisplatin incubated for 2 days followed by replacement of growth media and measured after 8 days by crystal violet staining-based assay relative to control. In kind it is functional. A digest of the protocol: as §1
In data set [12] the test system is A549. Description: Anticlonogenic activity against human A549 cells assessed as inhibition of clonogenic growth at 1 uM incubated for 2 days followed by replacement of growth media and measured after 8 days by crystal violet staining-based assay relative to control. In kind it is functional. A digest of the protocol:
as §1

Data set [13] relates to A549. Briefly: Chemosensitization activity in human A549 cells assessed as inhibition of clonogenic growth at 0.25 uM in presence of 0.25 uM cisplatin incubated for 2 days followed by replacement of growth media and measured after 8 days by crystal violet staining-based assay relative to control. In kind it is functional. A digest of the protocol: as §1
The target in data set [14] is T1, NF-kappa-B inhibitor alpha (Homo sapiens). Description: Inhibition of TNF-alpha induced IkappaBalpha degradation in human A549 cells at 1 to 10 uM preincubated for 1 hr followed by TNF-alpha addition and measured after 15 mins by Western blot analysis. In kind it is cell-based. In a few lines: as §4
(In general: In western blotting, separated proteins are transferred to a membrane and probed.)

The subject of data set [15] is A549. Briefly: Chemosensitization activity in human A549 cells assessed as inhibition of clonogenic growth at 0.5 uM in presence of 0.74 uM cisplatin incubated for 2 days followed by replacement of growth media and measured after 8 days by crystal violet staining-based assay relative to control. In kind it is functional. In a few lines:
as §1

Data set [16] has as its system A549. Description: Induction of apoptosis in human A549 cells at 10 uM pretreated with 5 mM NAC for 1 hr followed by compound addition and measured after 24 hrs by Annexin V-FITC/propidium iodide staining based flow cytometric analysis. It is filed as functional, cell-based. A digest of the protocol:
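A549 treated 24 h at 1, 5 or 10 µM, with BMS345541 20 µM as control. Inhibitor arms pretreated 1 h with NAC (5 mM) or SP600125 (10 µM) before 10 µM. Cells harvested with EDTA-free trypsin, stained with FITC Annexin V and PI for 15 min at room temperature in the dark, analysed by flow cytometry.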

In data set [17] the test system is NCI-H1975. Briefly: Cytotoxicity against human NCI-H1975 cells assessed as reduction in cell viability after 72 hrs by MTT assay. Conditions: NCI-H1975, 72 h. It is filed as functional, cell-based. In a few lines:
as §2

Activity calls are given as the source filed them. The rule behind the calls is not given here.

Usually IC50 stands for the midpoint of a concentration-inhibition curve. Usually inhibition stands for the change of the read-out against control, counted positive when it falls. In the case of `COc1cc(/C=C2\CN(C)C/C(=C\c3cc(OC)c(OC)c(OC)c3)C2=O)cc(OC)c1OC`, the “inhibition (INH)” value in data set [1] is listed as 63%; in data set [6], 90%; in data set [9], 59%; in [11] it was 57%; in [15], 82%. Also, the outcome in data set [2], in data set [7] and in [16] was inactive. The IC50 in data set [3] and in data set [17] was 1 µM throughout. Moreover, the Activity result in data set [4] and in [5] was “Dose-dependent effect” throughout. Moreover, in data set [8], the “log(RatioIC50)” value came out at 1.19. The inhibition result in [10] is “inactive”. Besides, the inhibition at 1 µM in data set [12] was found to be 44%. For the same molecule, in data set [13], the inhibition at 0.25 µM is 51%. Besides, in data set [14], the inhibition result is “Active”.
